In ChEMBL document CHEMBL1150245, “1-Aryl-2-dimethylaminomethyl-2-propen-1-one hydrochlorides and related adducts: A quest for selective cytotoxicity for malignant cells” (Bioorg Med Chem, 2008):
The source made the active and inactive calls. No cut-off for these calls is given here.

test system: HSC-4; test: Cytotoxicity against human HSC4 cells; type: functional; settings: not given
Method in brief: (§1)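 CC50 is the concentration killing 50% of cells, tested up to a highest concentration of 400 μM. Each value is the average of two independent determinations.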

Row | SMILES | CC50 [µM]
1 | N[C@@H](Cc1ccc(N(CCCl)CCCl)cc1)C(=O)O [MELPHALAN] | 81
2 | C=C(CN(C)C)C(=O)c1ccccc1 | 33
3 | CN(C)CC(CO)C(=O)c1ccccc1 (stereo unspecified) | 6.5
4 | CN(C)CC(CO)C(=O)c1ccc([N+](=O)[O-])cc1 (stereo unspecified) | 99
5 | C=C(CN(C)C)C(=O)c1ccc(OC)cc1 | 6.1
6 | C=C(CN(C)C)C(=O)c1ccc([N+](=O)[O-])cc1 | 19

test system: L1210; test: Cytotoxicity against mouse L1210 cells after 48 hrs; settings: L1210, 48 h

Row | SMILES | IC50 [µM]
7 | CN(C)CC(CO)C(=O)c1ccccc1 (stereo unspecified) | 1.65
8 | CN(C)CC(CO)C(=O)c1ccc([N+](=O)[O-])cc1 (stereo unspecified) | 42.6
9 | C=C(CN(C)C)C(=O)c1ccc([N+](=O)[O-])cc1 | 8.61

test system: not listed separately; test: Cytotoxicity against human HGF cells; type: cell-based; settings: not given; method in brief: as §1

Row | SMILES | CC50 [µM]
10 | N[C@@H](Cc1ccc(N(CCCl)CCCl)cc1)C(=O)O [MELPHALAN] | > 200
11 | C=C(CN(C)C)C(=O)c1ccccc1 | 26
12 | CN(C)CC(CO)C(=O)c1ccccc1 (stereo unspecified) | 4.4
13 | CN(C)CC(CO)C(=O)c1ccc([N+](=O)[O-])cc1 (stereo unspecified) | 271
14 | C=C(CN(C)C)C(=O)c1ccc(OC)cc1 | 6.8
15 | C=C(CN(C)C)C(=O)c1ccc([N+](=O)[O-])cc1 | 19.3

test system: HL-60; test: Induction of apoptosis assessed as activation of caspase 3 activity in human HL60 cells after 4 hrs; type: functional, cell-based; settings: not given
Method in brief: (§2)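 Caspase activation measured in neoplastic cells seeded at 4 × 10^4 cells and incubated with compound for 4 h. Each value is the mean of two or three experiments.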

Row | SMILES | Activity
16 | C=C(CN(C)C)C(=O)c1ccc(OC)cc1 | Active

test system: HL-60; test: Cytotoxicity against human HL60 cells; type: functional; settings: not given; method in brief: as §1

Row | SMILES | CC50 [µM]
17 | N[C@@H](Cc1ccc(N(CCCl)CCCl)cc1)C(=O)O [MELPHALAN] | 6
18 | C=C(CN(C)C)C(=O)c1ccccc1 | 12
19 | CN(C)CC(CO)C(=O)c1ccccc1 (stereo unspecified) | 0.41
20 | CN(C)CC(CO)C(=O)c1ccc([N+](=O)[O-])cc1 (stereo unspecified) | 35
21 | C=C(CN(C)C)C(=O)c1ccc(OC)cc1 | < 3.4
22 | C=C(CN(C)C)C(=O)c1ccc([N+](=O)[O-])cc1 | 1.6

test system: RPMI-8226; test: Cytotoxicity against human RPMI8226 cells; type: functional, cell-based; settings: not given
Method in brief: (§3)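 Part of a human tumour cell line panel screen run by a literature procedure with compounds at 10−8–10−4 M. GI50 is the concentration giving 50% growth inhibition. Where 50% inhibition was not reached at 100 μM, 100 μM was used as the value.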

Row | SMILES | IC50 [µM]
23 | N[C@@H](Cc1ccc(N(CCCl)CCCl)cc1)C(=O)O [MELPHALAN] | 66.1
24 | C=C(CN(C)C)C(=O)c1ccccc1 | 1.91
25 | C=C(CN(C)C)C(=O)c1ccc(OC)cc1 | 21.4

test system: CCRF-CEM; test: Cytotoxicity against human CCRF-CEM cells; type: functional, cell-based; settings: not given; method in brief: as §3

Row | SMILES | IC50 [µM]
26 | N[C@@H](Cc1ccc(N(CCCl)CCCl)cc1)C(=O)O [MELPHALAN] | 6.17
27 | C=C(CN(C)C)C(=O)c1ccccc1 | 0.4
28 | C=C(CN(C)C)C(=O)c1ccc(OC)cc1 | 0.37

test system: not listed separately; test: Cytotoxicity against human HPC cells; type: cell-based; settings: not given; method in brief: as §1

Row | SMILES | CC50 [µM]
29 | N[C@@H](Cc1ccc(N(CCCl)CCCl)cc1)C(=O)O [MELPHALAN] | > 200
30 | C=C(CN(C)C)C(=O)c1ccccc1 | 31
31 | CN(C)CC(CO)C(=O)c1ccccc1 (stereo unspecified) | 5.5
32 | CN(C)CC(CO)C(=O)c1ccc([N+](=O)[O-])cc1 (stereo unspecified) | 227
33 | C=C(CN(C)C)C(=O)c1ccc(OC)cc1 | 5.1
34 | C=C(CN(C)C)C(=O)c1ccc([N+](=O)[O-])cc1 | 30

test system: CCRF-CEM; test: Cytotoxicity against human CEM cells after 72 hrs; type: functional, cell-based; settings: not given
Method in brief: (§4)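 Human transformed T-lymphocytes exposed to a range of compound concentrations at 37 °C for 72 h. IC50 is the concentration giving 50% inhibition of cell growth.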

Row | SMILES | IC50 [µM]
35 | C=C(CN(C)C)C(=O)c1ccccc1 | 65.6
36 | CN(C)CC(CO)C(=O)c1ccccc1 (stereo unspecified) | 1.42
37 | CN(C)CC(CO)C(=O)c1ccc([N+](=O)[O-])cc1 (stereo unspecified) | 12.2
38 | C=C(CN(C)C)C(=O)c1ccc(OC)cc1 | 10.6
39 | C=C(CN(C)C)C(=O)c1ccc([N+](=O)[O-])cc1 | 7.91

test system: not listed separately; test: Cytotoxicity against human HPLF cells; type: cell-based; settings: not given; method in brief: as §1

Row | SMILES | CC50 [µM]
40 | N[C@@H](Cc1ccc(N(CCCl)CCCl)cc1)C(=O)O [MELPHALAN] | > 200
41 | C=C(CN(C)C)C(=O)c1ccccc1 | 52
42 | CN(C)CC(CO)C(=O)c1ccccc1 (stereo unspecified) | 5.2
43 | CN(C)CC(CO)C(=O)c1ccc([N+](=O)[O-])cc1 (stereo unspecified) | 176
44 | C=C(CN(C)C)C(=O)c1ccc(OC)cc1 | 9.2
45 | C=C(CN(C)C)C(=O)c1ccc([N+](=O)[O-])cc1 | 26

test system: K562; test: Cytotoxicity against human K562 cells; type: functional, cell-based; settings: not given; method in brief: as §3

Row | SMILES | IC50 [µM]
46 | C=C(CN(C)C)C(=O)c1ccccc1 | 2.19
47 | C=C(CN(C)C)C(=O)c1ccc(OC)cc1 | 1.05

test system: L1210; test: Cytotoxicity against mouse L1210 cells after 72 hrs; type: functional, cell-based; settings: L1210, 72 h

Row | SMILES | IC50 [µM]
48 | C=C(CN(C)C)C(=O)c1ccccc1 | 52.2
49 | C=C(CN(C)C)C(=O)c1ccc(OC)cc1 | 5.08

test system: HSC-2; test: Cytotoxicity against human HSC2 cells; type: functional; settings: not given; method in brief: as §1

Row | SMILES | CC50 [µM]
50 | N[C@@H](Cc1ccc(N(CCCl)CCCl)cc1)C(=O)O [MELPHALAN] | 35
51 | C=C(CN(C)C)C(=O)c1ccccc1 | 29
52 | CN(C)CC(CO)C(=O)c1ccccc1 (stereo unspecified) | 5.2
53 | CN(C)CC(CO)C(=O)c1ccc([N+](=O)[O-])cc1 (stereo unspecified) | 73
54 | C=C(CN(C)C)C(=O)c1ccc(OC)cc1 | 5.9
55 | C=C(CN(C)C)C(=O)c1ccc([N+](=O)[O-])cc1 | 8.2

test system: HL-60; test: Induction of apoptosis assessed as activation of caspase 9 activity in human HL60 cells after 4 hrs; type: functional, cell-based; settings: not given; method in brief: as §2

Row | SMILES | Activity
56 | C=C(CN(C)C)C(=O)c1ccc(OC)cc1 | Active

test system: not listed separately; test: Cytotoxicity against human Molt4/C8 cells after 72 hrs; type: functional, cell-based; settings: MOLT-4, 72 h; method in brief: as §4

Row | SMILES | IC50 [µM]
57 | C=C(CN(C)C)C(=O)c1ccccc1 | 146
58 | CN(C)CC(CO)C(=O)c1ccccc1 (stereo unspecified) | 5.84
59 | CN(C)CC(CO)C(=O)c1ccc([N+](=O)[O-])cc1 (stereo unspecified) | 36.8
60 | C=C(CN(C)C)C(=O)c1ccc(OC)cc1 | 21.3
61 | C=C(CN(C)C)C(=O)c1ccc([N+](=O)[O-])cc1 | 8.95

test system: SR; test: Cytotoxicity against human SR cells; type: cell-based; settings: not given; method in brief: as §3

Row | SMILES | IC50 [µM]
62 | C=C(CN(C)C)C(=O)c1ccccc1 | 0.55
63 | C=C(CN(C)C)C(=O)c1ccc(OC)cc1 | 14.5

test system: HL-60; test: Induction of apoptosis in human HL60 cells after 6 hrs; type: functional, cell-based; settings: not given
Method in brief: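 Apoptosis read out as DNA fragmentation. 5 × 10^5 cells were incubated for 6 h with 0.5, 1, 2, 4, 8 or 16 μM compound. DNA was run alongside a molecular weight marker and scored for an internucleosomal ladder versus a smear. The experiment was repeated.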

Row | SMILES | Activity
64 | C=C(CN(C)C)C(=O)c1ccc(OC)cc1 | Active

test system: HSC-2; test: Induction of apoptosis assessed as activation of caspase 3 activity in human HSC2 cells after 4 hrs; type: functional, cell-based; settings: not given; method in brief: as §2

Row | SMILES | Activity
65 | C=C(CN(C)C)C(=O)c1ccc(OC)cc1 | Active

test system: HL-60; test: Induction of apoptosis assessed as activation of caspase 8 activity in human HL60 cells after 4 hrs; type: functional, cell-based; settings: not given; method in brief: as §2

Row | SMILES | Activity
66 | C=C(CN(C)C)C(=O)c1ccc(OC)cc1 | Active
